Results on 3 compounds are retold here after ChEMBL document CHEMBL4145644 (J Nat Prod, 2018).

In assay [1] the test system is Staphylococcus aureus. The experiment in a line: Antimicrobial activity against Staphylococcus aureus KB210 ATCC 6538p assessed as zone of inhibition at 1 ug/disc measured after 24 to 48 hrs by paper disc method. The class given is functional. The following applies: read-out: IZ. In a few lines:
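Nutrient agar (0.5% peptone, 0.5% meat extract, 0.8% agar, pH 7.0) inoculated at 0.2% with S. aureus ATCC 6538p. 6 mm filter discs impregnated with 10 μL compound solution were applied. Plates were incubated at 37 °C for 24 h and inhibition zones were measured.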

Assay [2] has as its system Bacillus spizizenii. The experiment in a line: Antimicrobial activity against Bacillus subtilis KB211 ATCC 6633 assessed as zone of inhibition at 1 ug/disc measured after 24 to 48 hrs by paper disc method. In kind it is functional. To be noted: ATCC 6633 KB211, read-out: IZ. In a few lines:
(§1)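 Bacteria on nutrient agar (0.5% peptone, 0.5% meat extract, 0.8% agar, pH 7.0), 37 °C, 24 h. Inoculum 0.5% for B. subtilis, E. coli, K. pneumoniae, P. vulgaris; 0.2% for K. rhizophila. 6 mm discs carrying 10 μL compound solution. Zone of inhibition measured.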

The test system of assay [3] is Kocuria rhizophila. Nature of the assay: Antimicrobial activity against Kocuria rhizophila KB212 ATCC 9341 assessed as zone of inhibition at 1 ug/disc measured after 24 to 48 hrs by paper disc method. The following applies: read-out: IZ. In kind it is functional, Kocuria rhizophila DC2201. In a few lines:
as §1

Assay [4] concerns Mycolicibacterium smegmatis. The experiment in a line: Antimicrobial activity against Mycobacterium smegmatis KB42 assessed as zone of inhibition at 1 ug/disc measured after 24 to 48 hrs by paper disc method. In kind it is functional. To be noted: read-out: IZ.
The subject of assay [5] is Escherichia coli. Nature of the assay: Antimicrobial activity against Escherichia coli KB213 NIHJ assessed as zone of inhibition at 1 ug/disc measured after 24 to 48 hrs by paper disc method. In kind it is functional. The following applies: read-out: IZ. An outline of the steps: as §1
The subject of assay [6] is Klebsiella pneumoniae. Nature of the assay: Antimicrobial activity against Klebsiella pneumoniae KB214 ATCC 10031 assessed as zone of inhibition at 1 ug/disc measured after 24 to 48 hrs by paper disc method. The class given is functional. The following applies: read-out: IZ. An outline of the steps: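 Paper disc diffusion with 6 mm sterile filter discs, each loaded with 10 μL of compound solution and placed on nutrient agar (0.5% peptone, 0.5% meat extract, 0.8% agar, pH 7.0). Plates seeded with 0.5% inoculum and incubated at 37 °C for 24 h. Inhibition zone diameters measured after incubation.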

The test system of assay [7] is Pseudomonas aeruginosa. The experiment in a line: Antimicrobial activity against Pseudomonas aeruginosa KB359 NBRC 12582 assessed as zone of inhibition at 1 ug/disc measured after 24 to 48 hrs by paper disc method. The class given is functional. To be noted: read-out: IZ. In a few lines:
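Pseudomonas aeruginosa NBRC 12582 on nutrient agar (0.5% peptone, 0.5% meat extract, 0.8% agar, pH 7.0), 1.0% inoculation, 37 °C, 24 h. Discs (6 mm) impregnated with 10 μL compound solution placed on plate. Inhibition zones measured.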

Assay [8] concerns Xanthomonas campestris. Nature of the assay: Antimicrobial activity against Xanthomonas campestris pv. oryzae KB88 assessed as zone of inhibition at 1 ug/disc measured after 24 to 48 hrs by paper disc method. The class given is functional. To be noted: read-out: IZ. An outline of the steps: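 Paper disc diffusion with 6 mm sterile filter discs, each loaded with 10 μL of compound solution and placed on nutrient agar (0.5% peptone, 0.5% meat extract, 0.8% agar, pH 7.0). Plates seeded with 1.0% inoculum and incubated at 27 °C for 24 h. Inhibition zone diameters measured after incubation.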

For assay [9], the system named is Proteus vulgaris. The experiment in a line: Antimicrobial activity against Proteus vulgaris KB127 NBRC 3167 assessed as zone of inhibition at 1 ug/disc measured after 24 to 48 hrs by paper disc method. The class given is functional. The following applies: read-out: IZ. In a few lines:
as §1

For assay [10], the system named is Candida albicans. Nature of the assay: Antimicrobial activity against Candida albicans KF1 ATCC 64548 assessed as zone of inhibition at 10 ug/disc measured after 24 to 48 hrs by paper disc method. The class given is functional. To be noted: read-out: IZ.
Assay [11] has as its system Saccharomyces cerevisiae. Nature of the assay: Antimicrobial activity against Saccharomyces cerevisiae KF237 ATCC 9763 assessed as zone of inhibition at 10 ug/disc measured after 24 to 48 hrs by paper disc method. The class given is functional. To be noted: read-out: IZ.
In assay [12] the test system is Saccharomyces cerevisiae. The experiment in a line: Antimicrobial activity against Saccharomyces cerevisiae BY4741 assessed as zone of inhibition at 10 ug/disc measured after 24 to 48 hrs by paper disc method. In kind it is functional. The following applies: read-out: IZ. In a few lines: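 S. cerevisiae BY4741 spread on YPD agar (1% yeast extract, 2% peptone, 2% glucose, 1.5% agar) at 1% inoculation. Sterile 6 mm filter discs loaded with 10 μL compound solution were placed on the plates. Plates were incubated at 27 °C for 48 h, then inhibition zones were measured.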

In assay [13] the test system is Saccharomyces cerevisiae. The experiment in a line: Antimicrobial activity against Saccharomyces cerevisiae BY25929 harboring yrr2/yrs1/pdr1/pdr3 deletion mutant assessed as zone of inhibition at 10 ug/disc measured after 24 to 48 hrs by paper disc method. The class given is functional. To be noted: read-out: IZ. In a few lines: (§2)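 Paper disc diffusion with 6 mm sterile filter discs, each loaded with 10 μL of compound solution and placed on agar plates. Plates incubated at 27 or 37 °C for 24−48 h, then inhibition zones measured.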

The subject of assay [14] is Saccharomyces cerevisiae. The experiment in a line: Antimicrobial activity against Saccharomyces cerevisiae harboring 12genedelta0HSR-iERG6 mutant assessed as zone of inhibition at 10 ug/disc measured after 24 to 48 hrs by paper disc method. In kind it is functional. The following applies: read-out: IZ. In a few lines: as §2
Assay [15] deals with Aspergillus niger. The experiment in a line: Antimicrobial activity against Aspergillus niger KF103 ATCC 6275 assessed as zone of inhibition at 10 ug/disc measured after 24 to 48 hrs by paper disc method. The class given is functional. To be noted: read-out: IZ.
Assay [16] has as its system Mucor racemosus. Nature of the assay: Antimicrobial activity against Mucor racemosus KF223 assessed as zone of inhibition at 10 ug/disc measured after 24 to 48 hrs by paper disc method. The class given is functional. The following applies: read-out: IZ.
Assay [17] relates to Acholeplasma laidlawii. Nature of the assay: Antimicrobial activity against Acholeplasma laidlawii KB174 PG8 assessed as zone of inhibition at 1 ug/disc measured after 24 to 48 hrs by paper disc method. The following applies: read-out: IZ. In kind it is functional.

With `C[C@@H](O)[C@H]1C(=O)N2C(C(=O)O)=C(S[C@@H]3CN[C@H](C(=O)N(C)C)C3)[C@H](C)[C@H]12`, the zone of inhibition at 1 µg/disc in assay [1] was found to be 35.2 mm; in [2], 24.1 mm; in [3], 38 mm; in [4], 9.5 mm; in [5], 31 mm; in assay [6], 27 mm. In addition, the zone of inhibition at 1 µg/disc was determined as 47.3 mm in assay [7], 31.6 mm in assay [8] and 37.8 mm in assay [9].

Regarding `C[C@@H]1[C@H](O)[C@@H](C)/C=C/C=C/C=C/C=C/C=C/C=C/C=C/[C@H](O[C@@H]2O[C@H](C)[C@@H](O)[C@H](N)[C@@H]2O)C[C@@H]2O[C@](O)(C[C@@H](O)C[C@@H](O)[C@H](O)CC[C@@H](O)C[C@@H](O)CC(=O)O[C@H]1C)C[C@H](O)[C@H]2C(=O)O` [AMPHOTERICIN B], the zone of inhibition at 10 µg/disc was determined as 13 mm in [10]; 14.5 mm in [11]; 8.2 mm in assay [12]; 11.7 mm in [13]; 9.8 mm in assay [14]; 16.1 mm in [15]. Also, in assay [16], the zone of inhibition at 10 µg/disc turned out to be 15.1 mm.

In the case of `CC[C@H]1OC(=O)[C@H](C)[C@@H](O[C@H]2C[C@@](C)(OC)[C@@H](O)[C@H](C)O2)[C@H](C)[C@@H](O[C@@H]2O[C@H](C)C[C@H](N(C)C)[C@H]2O)[C@](C)(O)C[C@@H](C)C(=O)[C@H](C)[C@@H](O)[C@]1(C)O` [ERYTHROMYCIN], the zone of inhibition at 1 µg/disc in assay [17] stood at 28 mm.
